Results from ChEMBL document CHEMBL1124816, “Effect of structure on potency and selectivity in 2,6-disubstituted 4-(2-arylethenyl)phenol lipoxygenase inhibitors” (J Med Chem, 1990).

Tests used:
[1] = Inhibition of human platelet Prostaglandin G/H synthase at the concentration of 10 uM
In short: (§1)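 CO activity measured in human platelets. Percent inhibition at a single test concentration is compared with untreated control, with significance by ANOVA and Tukey's multiple comparisons test (p < 0.05).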

Cyclooxygenase [2] = target: T1, Cyclooxygenase (Homo sapiens, UniProt P35354+P23219); test: Inhibition of human platelet Prostaglandin G/H synthase
[3] = target: T2, Polyunsaturated fatty acid 5-lipoxygenase (Homo sapiens) (UniProt P09917); test: Inhibition of lipoxygenase at the concentration of 1 uM
T2 sequence (whole entry): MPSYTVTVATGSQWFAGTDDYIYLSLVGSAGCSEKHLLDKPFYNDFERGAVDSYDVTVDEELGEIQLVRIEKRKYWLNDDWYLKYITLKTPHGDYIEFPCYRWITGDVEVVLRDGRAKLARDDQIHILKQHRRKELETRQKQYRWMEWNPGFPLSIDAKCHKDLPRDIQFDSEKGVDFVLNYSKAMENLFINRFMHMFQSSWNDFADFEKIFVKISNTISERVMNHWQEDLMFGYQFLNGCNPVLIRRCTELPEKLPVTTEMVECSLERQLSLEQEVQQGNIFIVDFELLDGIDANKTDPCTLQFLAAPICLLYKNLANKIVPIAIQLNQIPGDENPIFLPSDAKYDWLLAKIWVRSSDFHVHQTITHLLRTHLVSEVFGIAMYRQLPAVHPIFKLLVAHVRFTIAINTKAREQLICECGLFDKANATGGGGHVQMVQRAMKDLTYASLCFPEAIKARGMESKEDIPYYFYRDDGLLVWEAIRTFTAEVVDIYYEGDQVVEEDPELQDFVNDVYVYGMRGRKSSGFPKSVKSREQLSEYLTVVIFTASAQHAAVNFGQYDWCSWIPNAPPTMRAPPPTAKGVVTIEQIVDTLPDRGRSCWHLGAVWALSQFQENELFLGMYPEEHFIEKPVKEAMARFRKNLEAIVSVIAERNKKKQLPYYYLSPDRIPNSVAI
In short: (§2)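 5-LO activity measured in human peripheral blood leukocytes. Percent inhibition at a single test concentration is compared with untreated control, with significance by ANOVA and Tukey's multiple comparisons test (p < 0.05).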

[4] = target: T3, Polyunsaturated fatty acid 5-lipoxygenase (Homo sapiens, UniProt P09917); test: Inhibition of human neutrophil 5-lipoxygenase
T3 sequence (P09917 whole entry): T2 sequence (whole entry)

[5] = target: T2, Polyunsaturated fatty acid 5-lipoxygenase (Homo sapiens); test: Inhibition of lipoxygenase at the concentration of 0.1 uM; in short: as §2
Cyclooxygenase [6] = target: T1, Cyclooxygenase; test: Inhibition of human platelet Prostaglandin G/H synthase at the concentration of 1 uM; in short: as §1
[7] = target: T2, Polyunsaturated fatty acid 5-lipoxygenase (Homo sapiens); test: Inhibition of human neutrophil 5-lipoxygenase at the concentration of 1 uM; in short: as §2
[8] = target: T2, Polyunsaturated fatty acid 5-lipoxygenase (Homo sapiens); test: Inhibition of human neutrophil 5-lipoxygenase at the concentration of 0.1 uM; in short: as §2

SMILES	inhibition [1] [%]	IC50 (Cyclooxygenase [2])	inhibition [3] [%]	IC50 [4] [nM]	inhibition [5] [%]	inhibition (Cyclooxygenase [6]) [%]	inhibition [7] [%]	inhibition [8] [%]
COc1cc(/C=C/c2cccs2)cc(OC)c1O	86	< 10 µM	–	~100	–	1	93	52
Cc1cc(/C=C/c2ccc(Cl)s2)cc(C)c1O	–	1.3 µM	–	< 1000	–	–	92	32
Cc1cc(Cc2cccnc2)cc(C)c1O	7	> 10 µM	–	> 1000	–	0	5	–
Cc1cc(/C=C/C(=O)c2ccc(F)cc2)cc(C)c1O	71	< 10 µM	33	> 1000	–	43	–	–
C/C(=C\c1cc(C)c(O)c(C)c1)c1ccc(F)cc1	–	0.63 µM	–	430	–	–	–	–
CCc1cc(/C=C/c2cccs2)cc(CC)c1O	96	< 10 µM	–	~100	–	39	89	52
Cc1cc(/C=C/c2ccccc2OCc2ccccc2)cc(C)c1O	92	~ 1 uM	–	< 1000	–	45	95	18
Cc1cc(/C=C2\CCOC2=O)cc(C)c1O	0	> 10 µM	1	> 1000	–	0	–	–
Cc1cc(CCc2cccs2)cc(C)c1O	–	0.11 µM	–	< 1000	–	–	67	11
Cc1cc(CCc2ccc(F)cc2)cc(C)c1O	–	0.3 µM	44	> 1000	–	–	–	–
Cc1cc(/C=C/c2c(F)cccc2F)cc(C)c1O	94	< 1 µM	96	< 1000	12	73	–	–
Cc1cc(CCC(=O)c2ccc(F)cc2)cc(C)c1O	80	< 10 µM	–	> 1000	–	29	44	–
Cc1cc(/C=C/c2cc(F)cc(F)c2)cc(C)c1O	74	1 µM	81	< 1000	6	50	–	–
CC(C)c1cc(/C=C/c2cccnc2)cc(C(C)C)c1O	–	< 10 µM	–	200	–	–	–	–
CC(C)c1cc(/C=C/c2cccs2)cc(C(C)C)c1O	–	< 1 µM	–	< 1000	–	–	94	14
C=CCc1cc(/C=C/c2cccs2)cc(C)c1O	–	0.73 µM	–	65	–	–	–	–
COc1cc(/C=C/c2cccs2)cc(F)c1O	97	< 10 µM	–	< 1000	–	42	89	31
Cc1cc(C(=O)c2cccs2)cc(C)c1O	90	< 1 µM	–	> 1000	–	60	1	–
Cc1cc(/C=C/C(=O)c2cccs2)cc(C)c1O	82	< 10 µM	22	> 1000	–	37	–	–
Cc1cc(/C=C/c2csc3ccccc23)cc(C)c1O	–	0.4 µM	87	< 1000	13	–	–	–
CC(C)(C)c1cc(/C=C/c2cccs2)cc(C(C)(C)C)c1O	–	0.034 µM	–	1200	–	–	–	–
CC(C)(C)c1cc(C(=O)c2cccs2)cc(C(C)(C)C)c1O [PRIFELONE]	–	0.0057 µM	–	4800	–	–	–	–
CC(C)(C)c1cc(/C=C2\CCOC2=O)cc(C(C)(C)C)c1O	–	0.11 µM	–	–	–	–	–	–
Cc1cc(C(=O)/C=C/c2cccs2)cc(C)c1O	82	< 10 µM	0	> 1000	–	25	–	–

Results, then the compound that gave them:

inhibition [1] [%]	IC50 (Cyclooxygenase [2])	inhibition [3] [%]	IC50 [4] [nM]	inhibition [5] [%]	inhibition (Cyclooxygenase [6]) [%]	inhibition [7] [%]	inhibition [8] [%]	SMILES
91	< 1 µM	94	< 1000	26	84	–	–	Cc1cc(/C=C/c2ccccc2Br)cc(C)c1O
67	< 10 µM	–	~1000	–	32	53	7	CCCCOc1ccc(/C=C/c2cc(C)c(O)c(C)c2)cc1
–	1.4 µM	30	> 1000	11	–	–	–	Cc1cc(/C=C/c2ccc(C(C)C)cc2)cc(C)c1O
0	> 10 µM	0	> 1000	–	0	–	–	Cc1cc(/C=C/c2ccc(C(=O)O)cc2)cc(C)c1O
95	< 1 µM	–	< 1000	–	72	90	18	Cc1cc(/C=C/c2cccs2)cc(F)c1O
–	2.5 µM	–	< 1000	–	–	82	29	Cc1cc(/C=C/c2ccccn2)cc(C)c1O
72	< 1 µM	94	< 1000	14	76	–	–	Cc1cc(/C=C/c2ccccc2C(F)(F)F)cc(C)c1O
–	0.61 µM	18	> 1000	24	–	–	–	CC(C)(C)c1cc(/C=C/c2ccc(F)cc2)cc(C(C)(C)C)c1O
–	11 µM	–	370	–	–	–	–	Cc1cc(/C=C/c2cccnc2)cc(C)c1O
–	0.19 µM	–	< 1000	–	–	90	27	CCCOc1ccc(/C=C/c2cc(C)c(O)c(C)c2)cc1
–	1.1 µM	–	100	–	–	–	–	COc1ccccc1/C=C/c1cc(C)c(O)c(C)c1
–	0.23 µM	–	< 1000	–	–	93	29	Cc1cc(/C=C/c2cccs2)cc(Cl)c1O
84	< 10 µM	–	< 1000	–	18	71	13	COc1ccc(/C=C/c2cc(C(C)C)c(O)c(C(C)C)c2)cc1
–	0.78 µM	–	< 1000	–	–	87	26	Cc1ccc(/C=C/c2cc(C)c(O)c(C)c2)s1
–	1.3 µM	–	240	–	–	–	–	Cc1ccc(C)c(/C=C/c2cc(C)c(O)c(C)c2)c1
73	< 10 µM	91	< 1000	21	35	–	–	CCc1cc(/C=C/c2ccc(C)cc2)cc(CC)c1O
80	< 10 µM	–	< 1000	–	33	90	15	CCc1cc(/C=C/c2ccc(OC)cc2)cc(CC)c1O
–	–	94	< 1000	27	–	–	–	Cc1cc(/C=C/c2cccc3ccccc23)cc(C)c1O
0	> 10 µM	0	> 1000	–	0	–	–	Cc1cc(/C=C/c2cccc(C(=O)O)c2)cc(C)c1O
–	0.71 µM	100	< 1000	25	–	–	–	Cc1cc(/C=C/c2ccc(F)cc2F)cc(C)c1O
–	0.75 µM	–	170	–	–	–	–	Cc1cc(/C=C/c2ccc(Cl)cc2)cc(C)c1O
–	0.51 µM	–	590	–	–	–	–	CCc1ccc(/C=C/c2cc(C)c(O)c(C)c2)cc1
5	> 10 µM	–	> 1000	–	0	0	–	COc1ccc(/C=C/c2cc(C(C)(C)C)c(O)c(C(C)(C)C)c2)cc1
17	> 10 µM	51	1000	1	0	–	–	Cc1cc(/C=C/c2ccncc2)cc(C)c1O
–	4.2 µM	–	100	–	–	–	–	Cc1cc(/C=C/c2ccccc2)cc(C)c1O
74	< 10 µM	40	> 1000	–	12	–	–	CC(C)c1cc(/C=C/c2ccc(F)cc2)cc(C(C)C)c1O
–	10 µM	0	> 1000	–	–	–	–	Cc1ccc(/C=C/c2cc(C(C)(C)C)c(O)c(C(C)(C)C)c2)cc1
